The source made the active and inactive calls.
Tests used:
[1] = Metabolic stability in rat liver S9 fraction assessed as compound remaining at 1 uM after 30 mins in presence of NADPH; format: ADME, subcellular; conditions: read-out: Stability
[2] = Solubility of the compound at pH 2.5 by HPLC analysis; format: physicochemical; conditions: buffer
Procedure, shortened: (§1)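 Compound (1 mg) shaken in 0.4 mL buffered solution at pH 7.4 or pH 2.5, then centrifuged; dissolved compound in the supernatant quantified by HPLC.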

Translocator protein = Translocator protein (Rattus norvegicus, UniProt P16257); test: Displacement of [3H]PK11195 from Sprague-Dawley rat kidney TSPO after 1 hr by liquid scintillation counting analysis
[3] = Solubility of the compound at pH 7.4 by HPLC analysis; format: physicochemical; conditions: buffer; procedure, shortened: as §1
Rattus norvegicus [4] = species: Rattus norvegicus; test: Displacement of [3H]flumazenil from Sprague-Dawley rat cerebral cortex CBR at 10 uM after 1 hr by liquid scintillation counting analysis; format: tissue-based
[5] = target: Beta-1 adrenergic receptor (Homo sapiens) (UniProt P08588); test: Binding affinity to human adrenergic beta1 receptor at 10 uM by radioligand binding assay
Procedure, shortened: (§2)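 Radioligand binding profiling panel across receptors and transporters linked to CNS, cardiovascular and pulmonary adverse events. Each target was tested once at 10 μM, run in duplicate.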

[6] = target: 5-hydroxytryptamine receptor 2A (Rattus norvegicus) (UniProt P14842); test: Binding affinity to rat non-selective serotonin 5HT2 receptor at 10 uM by radioligand binding assay; procedure, shortened: as §2
[7] = target: 5-hydroxytryptamine receptor 3A (Homo sapiens) (UniProt P46098); test: Binding affinity to human serotonin 5HT3 receptor at 10 uM by radioligand binding assay; procedure, shortened: as §2
[8] = target: Histamine H3 receptor (Homo sapiens) (UniProt Q9Y5N1); test: Binding affinity to human histamine H3 receptor at 10 uM by radioligand binding assay; procedure, shortened: as §2
[9] = target: Sodium-dependent dopamine transporter (Homo sapiens) (UniProt Q01959); test: Binding affinity to human dopamine transporter at 10 uM by radioligand binding assay; procedure, shortened: as §2
Rattus norvegicus [10] = species: Rattus norvegicus; test: Binding affinity to rat N-methyl D-aspartate receptor phencyclidine binding site at 10 uM by radioligand binding assay
Procedure, shortened: (§3)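 Off-target radioligand binding panel: compound tested in duplicate at a single concentration of 10 μM in each assay. Activity is reported as percent inhibition of radioligand binding.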

Rattus norvegicus [11] = species: Rattus norvegicus; test: Binding affinity to rat L-type calcium channel dihydropyridine binding site at 10 uM by radioligand binding assay; procedure, shortened: as §3
[12] = target: Adenosine receptor A2a (Homo sapiens) (UniProt P29274); test: Binding affinity to human adenosine A2A receptor at 10 uM by radioligand binding assay; procedure, shortened: as §2
[13] = target: 5-hydroxytryptamine receptor 6 (Homo sapiens) (UniProt P50406); test: Binding affinity to human serotonin 5HT6 receptor at 10 uM by radioligand binding assay; procedure, shortened: as §2
[14] = target: Gastrin/cholecystokinin type B receptor (Homo sapiens) (UniProt P32239); test: Binding affinity to human CCK2 receptor at 10 uM by radioligand binding assay; procedure, shortened: as §2
[15] = target: Neuropeptide Y receptor type 1 (Homo sapiens) (UniProt P25929); test: Binding affinity to human Neuropeptide Y receptor Y1 at 10 uM by radioligand binding assay; procedure, shortened: as §2
[16] = target: Mu-type opioid receptor (Homo sapiens) (UniProt P35372); test: Binding affinity to human mu opiate receptor at 10 uM by radioligand binding assay; procedure, shortened: as §2
Rattus norvegicus [17] = species: Rattus norvegicus; test: Binding affinity to rat GABAA receptor agonist binding site at 10 uM by radioligand binding assay; procedure, shortened: as §3
[18] = target: Vasopressin V1a receptor (Homo sapiens) (UniProt P37288); test: Binding affinity to human vasopressin V1A receptor at 10 uM by radioligand binding assay; procedure, shortened: as §2
[19] = target: Galanin receptor type 1 (Homo sapiens) (UniProt P47211); test: Binding affinity to human GAL1 receptor at 10 uM by radioligand binding assay; procedure, shortened: as §2
[20] = target: Somatostatin receptor type 2 (Homo sapiens) (UniProt P30874); test: Binding affinity to human somatostatin sst2 receptor at 10 uM by radioligand binding assay; procedure, shortened: as §2
[21] = target: Melanocortin receptor 4 (Homo sapiens) (UniProt P32245); test: Binding affinity to human melanocortin MC4 receptor at 10 uM by radioligand binding assay; procedure, shortened: as §2
Rattus norvegicus [22] = test: Anxiolytic-like activity in Sprague-Dawley rat vogel conflict model assessed as increase in number of shocks at 1 mg/kg, po after 1 hr; format: functional, organism-based; parameters: dose 1 mg/kg
[23] = target: Substance-P receptor (Homo sapiens) (UniProt P25103); test: Binding affinity to human tachykinin NK1 receptor at 10 uM by radioligand binding assay; procedure, shortened: as §2
[24] = target: D(1A) dopamine receptor (Homo sapiens) (UniProt P21728); test: Binding affinity to human dopamine D1 receptor at 10 uM by radioligand binding assay; procedure, shortened: as §2
Rattus norvegicus [25] = species: Rattus norvegicus; test: Binding affinity to rat non-selective GABAB receptor at 10 uM by radioligand binding assay; procedure, shortened: as §3
[26] = target: Neuropeptide Y receptor type 2 (Homo sapiens) (UniProt P49146); test: Binding affinity to human Neuropeptide Y receptor Y2 at 10 uM by radioligand binding assay; procedure, shortened: as §2
[27] = target: Sodium-dependent noradrenaline transporter (Homo sapiens) (UniProt P23975); test: Binding affinity to human norepinephrine transporter at 10 uM by radioligand binding assay; procedure, shortened: as §2
[28] = target: Cannabinoid receptor 1 (Homo sapiens) (UniProt P21554); test: Binding affinity to human CB1 receptor at 10 uM by radioligand binding assay; procedure, shortened: as §2
Rattus norvegicus [29] = species: Rattus norvegicus; test: Binding affinity to rat strychnine-sensitive glycine receptor at 10 uM by radioligand binding assay; procedure, shortened: as §3
Rattus norvegicus [30] = species: Rattus norvegicus; test: Binding affinity to rat N-type calcium channel at 10 uM by radioligand binding assay; procedure, shortened: as §3
Rattus norvegicus [31] = species: Rattus norvegicus; test: Binding affinity to rat kainate receptor at 10 uM by radioligand binding assay; procedure, shortened: as §3
[32] = target: Phosphodiesterase 4 (Homo sapiens) (UniProt P27815+Q08499+Q07343+Q08493); test: Inhibition of human phosphodiesterase PDE4 at 10 uM; format: protein assay
[33] = target: Cholecystokinin receptor type A (Homo sapiens) (UniProt P32238); test: Binding affinity to human CCK1 receptor at 10 uM by radioligand binding assay; procedure, shortened: as §2
Mesocricetus auratus = species: Mesocricetus auratus; test: Binding affinity to syrian hamster ATP-sensitive potassium channel at 10 uM by radioligand binding assay; procedure, shortened: as §3
[34] = target: Muscarinic acetylcholine receptor M2 (Homo sapiens) (UniProt P08172); test: Binding affinity to human muscarinic M2 receptor at 10 uM by radioligand binding assay; procedure, shortened: as §2
[35] = target: Sigma non-opioid intracellular receptor 1 (Homo sapiens) (UniProt Q99720); test: Binding affinity to human sigma1 receptor at 10 uM by radioligand binding assay; procedure, shortened: as §2
[36] = target: Alpha-2A adrenergic receptor (Homo sapiens) (UniProt P08913); test: Binding affinity to human adrenergic alpha2A receptor at 10 uM by radioligand binding assay; procedure, shortened: as §2
[37] = target: Type-1 angiotensin II receptor (Homo sapiens) (UniProt P30556); test: Binding affinity to human angiotensin AT1 receptor at 10 uM by radioligand binding assay; procedure, shortened: as §2
Homo sapiens = species: Homo sapiens; test: Binding affinity to human nicotinic acetylcholine receptor at 10 uM by radioligand binding assay; procedure, shortened: as §3
[38] = target: 5-hydroxytryptamine receptor 4 (Cavia porcellus) (UniProt O70528); test: Binding affinity to guinea pig serotonin 5HT4 receptor at 10 uM by radioligand binding assay; procedure, shortened: as §2
[39] = target: Beta-2 adrenergic receptor (Homo sapiens) (UniProt P07550); test: Binding affinity to human adrenergic beta2 receptor at 10 uM by radioligand binding assay; procedure, shortened: as §2
[40] = target: Muscarinic acetylcholine receptor M3 (Homo sapiens) (UniProt P20309); test: Binding affinity to human muscarinic M3 receptor at 10 uM by radioligand binding assay; procedure, shortened: as §2
[41] = target: Corticotropin-releasing factor receptor 1 (Homo sapiens) (UniProt P34998); test: Binding affinity to human CRF1 receptor at 10 uM by radioligand binding assay; procedure, shortened: as §2
[42] = target: Estrogen receptor beta (Homo sapiens) (UniProt Q92731); test: Binding affinity to human ERbeta at 10 uM by radioligand binding assay; procedure, shortened: as §2
[43] = target: Glucocorticoid receptor (Homo sapiens) (UniProt P04150); test: Binding affinity to human glucocorticoid receptor at 10 uM by radioligand binding assay; procedure, shortened: as §2
[44] = target: Adenosine receptor A1 (Homo sapiens) (UniProt P30542); test: Binding affinity to human adenosine A1 receptor at 10 uM by radioligand binding assay; procedure, shortened: as §2
[45] = target: Nociceptin receptor (Homo sapiens) (UniProt P41146); test: Binding affinity to human ORL1 receptor at 10 uM by radioligand binding assay; procedure, shortened: as §2
[46] = target: Vasopressin V1b receptor (Homo sapiens) (UniProt P47901); test: Binding affinity to human vasopressin V1B receptor at 10 uM by radioligand binding assay; procedure, shortened: as §2
[47] = target: Type-2 angiotensin II receptor (Homo sapiens) (UniProt P50052); test: Binding affinity to human angiotensin AT2 receptor at 10 uM by radioligand binding assay; procedure, shortened: as §2
[48] = target: Bombesin receptor subtype-3 (Homo sapiens) (UniProt P32247); test: Binding affinity to human bombesin BB3 receptor at 10 uM by radioligand binding assay; procedure, shortened: as §2
Rattus norvegicus [49] = species: Rattus norvegicus; test: Binding affinity to rat GABAA receptor TBOB binding site at 10 uM by radioligand binding assay; procedure, shortened: as §3
Rattus norvegicus [50] = species: Rattus norvegicus; test: Displacement of [3H]batrachotoxin from rat brain sodium channel site 2 at 10 uM relative to control; format: tissue-based
Rattus norvegicus [51] = test: Anxiolytic-like activity in Sprague-Dawley rat vogel conflict model at 3 mg/kg, po after 1 hr; format: functional, organism-based; parameters: dose 3 mg/kg
[52] = Displacement of [3H]batrachotoxin from rat brain sodium channel site 2; format: tissue-based

Sequence of Translocator protein (P16257 whole entry, looked up): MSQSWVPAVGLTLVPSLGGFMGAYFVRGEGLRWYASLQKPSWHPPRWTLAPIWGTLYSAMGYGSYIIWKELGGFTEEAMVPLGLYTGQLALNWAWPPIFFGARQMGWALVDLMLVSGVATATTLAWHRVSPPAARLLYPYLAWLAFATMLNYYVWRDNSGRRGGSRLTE
Sequence of Glucocorticoid receptor (Homo sapiens) (P04150 whole entry): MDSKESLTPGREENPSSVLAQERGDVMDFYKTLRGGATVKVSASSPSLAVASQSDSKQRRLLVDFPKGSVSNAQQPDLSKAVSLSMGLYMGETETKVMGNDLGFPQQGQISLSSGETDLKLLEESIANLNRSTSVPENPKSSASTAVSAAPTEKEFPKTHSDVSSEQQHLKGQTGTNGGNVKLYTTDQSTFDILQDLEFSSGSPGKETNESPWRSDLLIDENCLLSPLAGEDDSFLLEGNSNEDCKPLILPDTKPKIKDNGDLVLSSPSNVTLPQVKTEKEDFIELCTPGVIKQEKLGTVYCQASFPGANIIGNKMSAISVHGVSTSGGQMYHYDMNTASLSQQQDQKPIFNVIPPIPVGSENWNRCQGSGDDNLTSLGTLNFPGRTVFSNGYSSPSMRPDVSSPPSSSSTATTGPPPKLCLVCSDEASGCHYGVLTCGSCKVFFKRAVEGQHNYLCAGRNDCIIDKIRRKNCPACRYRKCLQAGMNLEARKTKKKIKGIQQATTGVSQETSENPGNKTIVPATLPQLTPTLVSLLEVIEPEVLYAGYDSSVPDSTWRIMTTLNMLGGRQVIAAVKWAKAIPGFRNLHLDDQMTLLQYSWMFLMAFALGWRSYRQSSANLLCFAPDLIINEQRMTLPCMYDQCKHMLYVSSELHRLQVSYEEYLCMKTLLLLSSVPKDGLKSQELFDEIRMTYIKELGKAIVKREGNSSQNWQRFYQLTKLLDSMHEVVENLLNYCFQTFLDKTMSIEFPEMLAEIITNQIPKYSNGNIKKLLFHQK
Sequence of Sigma non-opioid intracellular receptor 1 (Homo sapiens) (Q99720 whole entry): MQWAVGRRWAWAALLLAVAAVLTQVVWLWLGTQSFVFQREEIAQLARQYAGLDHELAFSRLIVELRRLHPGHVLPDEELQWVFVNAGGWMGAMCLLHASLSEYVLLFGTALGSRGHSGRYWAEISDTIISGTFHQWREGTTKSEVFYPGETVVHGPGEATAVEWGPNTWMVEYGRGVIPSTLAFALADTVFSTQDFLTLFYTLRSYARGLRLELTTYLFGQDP
Sequence of D(1A) dopamine receptor (Homo sapiens) (P21728 whole entry): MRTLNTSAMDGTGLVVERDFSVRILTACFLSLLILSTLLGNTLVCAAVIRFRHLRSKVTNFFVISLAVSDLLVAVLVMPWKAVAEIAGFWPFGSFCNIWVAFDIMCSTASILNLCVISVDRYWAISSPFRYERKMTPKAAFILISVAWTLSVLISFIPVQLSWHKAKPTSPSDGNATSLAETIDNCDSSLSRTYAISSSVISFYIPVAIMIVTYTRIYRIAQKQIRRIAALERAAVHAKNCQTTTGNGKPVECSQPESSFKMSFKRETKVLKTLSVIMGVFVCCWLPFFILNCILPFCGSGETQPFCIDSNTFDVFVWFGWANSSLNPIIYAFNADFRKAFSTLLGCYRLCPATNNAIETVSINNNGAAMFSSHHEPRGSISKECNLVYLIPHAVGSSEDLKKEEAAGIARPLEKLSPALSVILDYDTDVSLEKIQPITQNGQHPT
Sequence of Adenosine receptor A1 (Homo sapiens) (P30542 whole entry): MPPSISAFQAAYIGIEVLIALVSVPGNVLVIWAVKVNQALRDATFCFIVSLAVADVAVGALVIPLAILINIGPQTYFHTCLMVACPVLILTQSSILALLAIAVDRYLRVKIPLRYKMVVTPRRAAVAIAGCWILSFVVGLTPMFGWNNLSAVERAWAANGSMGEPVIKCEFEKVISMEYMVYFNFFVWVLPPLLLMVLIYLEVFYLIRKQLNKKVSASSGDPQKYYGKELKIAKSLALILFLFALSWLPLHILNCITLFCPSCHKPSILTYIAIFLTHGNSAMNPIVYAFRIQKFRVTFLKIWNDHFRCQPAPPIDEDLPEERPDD
Sequence of Estrogen receptor beta (Homo sapiens) (Q92731 whole entry): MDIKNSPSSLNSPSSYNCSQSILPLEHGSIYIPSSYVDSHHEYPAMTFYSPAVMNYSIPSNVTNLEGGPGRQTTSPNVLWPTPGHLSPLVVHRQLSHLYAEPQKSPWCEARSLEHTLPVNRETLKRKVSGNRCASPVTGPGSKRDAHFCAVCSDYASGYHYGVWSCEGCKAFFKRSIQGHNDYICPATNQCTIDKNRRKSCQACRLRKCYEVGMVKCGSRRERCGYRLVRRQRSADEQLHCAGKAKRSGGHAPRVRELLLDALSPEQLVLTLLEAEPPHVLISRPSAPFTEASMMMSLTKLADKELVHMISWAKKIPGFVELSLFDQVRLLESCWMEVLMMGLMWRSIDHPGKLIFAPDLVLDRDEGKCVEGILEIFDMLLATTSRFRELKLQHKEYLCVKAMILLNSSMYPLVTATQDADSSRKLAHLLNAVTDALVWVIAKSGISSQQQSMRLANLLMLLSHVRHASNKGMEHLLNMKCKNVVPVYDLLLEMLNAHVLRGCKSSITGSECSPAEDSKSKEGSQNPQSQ
Sequence of 5-hydroxytryptamine receptor 3A (Homo sapiens) (P46098 whole entry): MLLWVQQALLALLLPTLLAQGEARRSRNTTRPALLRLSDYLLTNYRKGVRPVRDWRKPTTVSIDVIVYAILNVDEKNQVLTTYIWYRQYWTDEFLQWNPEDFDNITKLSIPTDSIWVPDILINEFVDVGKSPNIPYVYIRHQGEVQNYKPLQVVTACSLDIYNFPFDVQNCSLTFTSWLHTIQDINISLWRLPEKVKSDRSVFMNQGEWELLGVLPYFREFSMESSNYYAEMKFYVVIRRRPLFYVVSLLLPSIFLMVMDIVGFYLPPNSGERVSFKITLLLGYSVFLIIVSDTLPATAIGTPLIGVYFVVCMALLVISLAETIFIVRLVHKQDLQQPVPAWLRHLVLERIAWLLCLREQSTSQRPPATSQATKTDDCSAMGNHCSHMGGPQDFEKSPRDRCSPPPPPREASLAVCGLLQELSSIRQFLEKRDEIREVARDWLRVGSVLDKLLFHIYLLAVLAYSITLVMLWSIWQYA
Sequence of Type-2 angiotensin II receptor (Homo sapiens) (P50052 whole entry): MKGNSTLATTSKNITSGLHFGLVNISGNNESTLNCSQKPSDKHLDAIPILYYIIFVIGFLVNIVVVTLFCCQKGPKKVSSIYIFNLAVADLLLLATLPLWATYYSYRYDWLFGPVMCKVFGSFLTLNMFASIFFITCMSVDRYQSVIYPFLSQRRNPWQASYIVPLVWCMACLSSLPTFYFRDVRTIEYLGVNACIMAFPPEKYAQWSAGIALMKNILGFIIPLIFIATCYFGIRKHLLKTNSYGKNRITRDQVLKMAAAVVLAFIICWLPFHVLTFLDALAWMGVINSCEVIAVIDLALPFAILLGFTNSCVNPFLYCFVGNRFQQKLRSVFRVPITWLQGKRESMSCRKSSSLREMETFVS
Sequence of Histamine H3 receptor (Homo sapiens) (Q9Y5N1 whole entry): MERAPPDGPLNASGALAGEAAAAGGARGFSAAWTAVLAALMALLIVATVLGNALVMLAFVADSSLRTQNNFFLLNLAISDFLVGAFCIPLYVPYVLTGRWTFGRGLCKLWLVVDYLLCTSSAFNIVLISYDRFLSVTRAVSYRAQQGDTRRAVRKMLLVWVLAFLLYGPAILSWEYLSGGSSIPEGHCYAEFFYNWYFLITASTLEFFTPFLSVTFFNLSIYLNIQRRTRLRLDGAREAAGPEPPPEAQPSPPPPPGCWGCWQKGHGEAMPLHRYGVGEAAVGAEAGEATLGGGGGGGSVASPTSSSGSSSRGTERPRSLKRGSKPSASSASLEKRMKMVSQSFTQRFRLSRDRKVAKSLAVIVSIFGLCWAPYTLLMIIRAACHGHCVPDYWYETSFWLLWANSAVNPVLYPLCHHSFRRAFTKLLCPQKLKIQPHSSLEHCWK
Sequence of Somatostatin receptor type 2 (Homo sapiens) (P30874 whole entry): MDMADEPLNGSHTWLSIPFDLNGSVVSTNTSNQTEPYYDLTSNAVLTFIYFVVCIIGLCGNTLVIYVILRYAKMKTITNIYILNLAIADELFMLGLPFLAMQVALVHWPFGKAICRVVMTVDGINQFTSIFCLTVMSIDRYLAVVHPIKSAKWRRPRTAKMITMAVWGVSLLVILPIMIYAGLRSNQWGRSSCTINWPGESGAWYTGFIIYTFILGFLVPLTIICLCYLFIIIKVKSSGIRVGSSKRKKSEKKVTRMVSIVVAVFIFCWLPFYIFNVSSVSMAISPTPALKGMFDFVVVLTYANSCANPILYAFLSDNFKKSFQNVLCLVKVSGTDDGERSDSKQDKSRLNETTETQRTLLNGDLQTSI
Sequence of Beta-2 adrenergic receptor (Homo sapiens) (P07550 whole entry, looked up): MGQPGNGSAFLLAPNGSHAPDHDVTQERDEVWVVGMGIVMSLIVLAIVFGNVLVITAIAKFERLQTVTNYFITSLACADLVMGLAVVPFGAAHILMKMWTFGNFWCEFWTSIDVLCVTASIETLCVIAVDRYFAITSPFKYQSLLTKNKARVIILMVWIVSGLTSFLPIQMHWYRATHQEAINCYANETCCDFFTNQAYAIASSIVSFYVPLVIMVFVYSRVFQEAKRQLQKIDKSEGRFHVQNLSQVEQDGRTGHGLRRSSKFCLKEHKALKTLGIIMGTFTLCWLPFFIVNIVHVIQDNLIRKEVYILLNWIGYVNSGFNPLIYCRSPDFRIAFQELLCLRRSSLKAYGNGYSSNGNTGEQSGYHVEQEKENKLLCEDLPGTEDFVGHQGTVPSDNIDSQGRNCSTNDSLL
Sequence of Neuropeptide Y receptor type 2 (Homo sapiens) (P49146 whole entry): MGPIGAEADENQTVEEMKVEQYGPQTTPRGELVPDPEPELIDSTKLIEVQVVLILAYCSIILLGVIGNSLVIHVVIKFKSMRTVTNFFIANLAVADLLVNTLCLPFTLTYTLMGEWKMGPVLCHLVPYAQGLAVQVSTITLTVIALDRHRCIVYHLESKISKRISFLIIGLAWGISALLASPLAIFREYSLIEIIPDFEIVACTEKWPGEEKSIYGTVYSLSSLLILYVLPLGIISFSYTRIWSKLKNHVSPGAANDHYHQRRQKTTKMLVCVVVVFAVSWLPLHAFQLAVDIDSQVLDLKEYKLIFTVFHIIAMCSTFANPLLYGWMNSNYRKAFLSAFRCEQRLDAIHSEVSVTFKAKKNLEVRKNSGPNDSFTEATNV

COc1ccc(N(C)C(=O)Cn2c(=O)oc3ccc(-c4ccncc4)cc32)cc1
< 1 µg/mL: solubility [3]
130 µg/mL: solubility [2]
2%: inhibition (Rattus norvegicus [4])
17 nM: Ki (Translocator protein)
47%: remaining at 0.5 h, 1 µM [1]

CN(C(=O)Cn1c(=O)oc2ccc(-c3cccnc3)cc21)c1ccc(C(F)(F)F)cc1
inactive: inhibition [5] | inhibition [6] | inhibition [7] | inhibition [8] | inhibition [9] | inhibition (Rattus norvegicus [10]) | inhibition (Rattus norvegicus [11]) | inhibition [12] | inhibition [13] | inhibition [14] | inhibition [15] | inhibition [16] | inhibition (Rattus norvegicus [17]) | inhibition [18] | inhibition [19] | inhibition [20] | inhibition [21] | inhibition [23] | inhibition [24] | inhibition (Rattus norvegicus [25]) | inhibition [26] | inhibition [27] | inhibition [28] | inhibition (Rattus norvegicus [29]) | inhibition (Rattus norvegicus [30]) | inhibition (Rattus norvegicus [31]) | inhibition [32] | inhibition [33] | inhibition (Mesocricetus auratus) | inhibition [34] | inhibition [35] | inhibition [36] | inhibition [37] | inhibition (Homo sapiens) | inhibition [38] | inhibition [39] | inhibition [40] | inhibition [41] | inhibition [42] | inhibition [43] | inhibition [44] | inhibition [45] | inhibition [46] | inhibition [47] | inhibition [48] | inhibition (Rattus norvegicus [49])
0%: inhibition (Rattus norvegicus [4])
active: Activity (Rattus norvegicus [22])

CN(C(=O)Cn1c(=O)oc2ccc(-c3ccc(C(F)(F)F)cc3)cc21)c1ccccc1
< 1 µg/mL: solubility [2] | solubility [3]

CN(C(=O)Cn1c(=O)oc2ccc(-c3ccc(OC(F)(F)F)cc3)cc21)c1cccnc1
active: Activity (Rattus norvegicus [51])
0%: inhibition (Rattus norvegicus [4])
108%: inhibition (Rattus norvegicus [50])

CN(C(=O)Cn1c(=O)oc2ccc(-c3cccnc3)cc21)c1ccccc1
5 µg/mL: solubility [3]

CN(C(=O)Cn1c(=O)oc2ccc(-c3ccccc3)cc21)c1ccccn1
3 µg/mL: solubility [2]
1 µg/mL: solubility [3]

CN(C(=O)Cn1c(=O)oc2ccc(-c3cccnc3)cc21)c1ccc(OC(F)(F)F)cc1
> 1000 nM: IC50 [52]
26 nM: Ki (Translocator protein)
0%: inhibition (Rattus norvegicus [4])

CN(C(=O)Cn1c(=O)oc2ccc(-c3ccncc3)cc21)c1ccc(OC(F)(F)F)cc1
23 nM: Ki (Translocator protein)

CN(C(=O)Cn1c(=O)oc2ccc(-c3ccc(OC(F)(F)F)cc3)cc21)c1ccccc1
< 1 µg/mL: solubility [2] | solubility [3]
